These results are taken from ChEMBL document CHEMBL4610112, “Novel Pyrrolopyridone Bromodomain and Extra-Terminal Motif (BET) Inhibitors Effective in Endocrine-Resistant ER+ Breast Cancer with Acquired Resistance to Fulvestrant and Palbociclib” (J Med Chem, 2020).

Activity calls are given as the source filed them. The calls are words filed in the database; no cut-off is given here.

Series [1] concerns MCF7:CFR. Kind of series: Down regulation of IGFBP5 gene expression in fulvestrant-resistant human MCF7:CFR cells at 100 nM measured after 24 hrs. In kind it is functional, cell-based. The gist of the method: (§1)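 MCF-7:CFR cells were treated with compound at 100 nM or DMSO (0.01%) for 24 h. RNA extracted and RNA-seq performed. Output given as log2 fold change versus vehicle.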

The test system of series [2] is MCF7:CFR. Nature of the series: Down regulation of IFI44L gene expression in fulvestrant-resistant human MCF7:CFR cells at 100 nM measured after 24 hrs. It counts as functional, cell-based. The gist of the method: as §1
For series [3], the system named is MCF7:CFR. Nature of the series: Down regulation of BCAS1 gene expression in fulvestrant-resistant human MCF7:CFR cells at 100 nM measured after 24 hrs. In kind it is functional, cell-based. The gist of the method: as §1
Series [4] relates to MCF7:CFR. Nature of the series: Down regulation of NUPR1 gene expression in fulvestrant-resistant human MCF7:CFR cells at 100 nM measured after 24 hrs. It counts as functional, cell-based. The gist of the method:
as §1

Series [5] concerns MCF7:CFR. Kind of series: Down regulation of CLEC3A gene expression in fulvestrant-resistant human MCF7:CFR cells at 100 nM measured after 24 hrs. In kind it is functional, cell-based. The gist of the method:
as §1

Series [6] has as its system MCF7:CFR. Nature of the series: Down regulation of PARP10 gene expression in fulvestrant-resistant human MCF7:CFR cells at 100 nM measured after 24 hrs. It counts as functional, cell-based. The gist of the method: as §1
In series [7] the test system is MCF7:CFR. Kind of series: Down regulation of ZMYND8 gene expression in fulvestrant-resistant human MCF7:CFR cells at 100 nM measured after 24 hrs. In kind it is functional, cell-based. The gist of the method:
as §1

In series [8] the test system is MCF7:CFR. Nature of the series: Down regulation of KRT83 gene expression in fulvestrant-resistant human MCF7:CFR cells at 100 nM measured after 24 hrs. In kind it is functional, cell-based. The gist of the method:
as §1

The subject of series [9] is MCF7:CFR. Kind of series: Down regulation of HIST1H3B gene expression in fulvestrant-resistant human MCF7:CFR cells at 100 nM measured after 24 hrs. It counts as functional, cell-based. The gist of the method: as §1
Series [10] deals with MCF7:CFR. Kind of series: Down regulation of CCDC170 gene expression in fulvestrant-resistant human MCF7:CFR cells at 100 nM measured after 24 hrs. It counts as functional, cell-based. The gist of the method: as §1
In series [11] the test system is MCF7:CFR. Kind of series: Down regulation of c-MYC gene expression in fulvestrant-resistant human MCF7:CFR cells at 100 nM measured after 24 hrs. In kind it is functional, cell-based. The gist of the method: (§2)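 MCF-7:CFR cells exposed to compound at 100 nM, with DMSO (0.01%) as control, for 24 h. RNA extracted and analysed by RNA-seq. Values are log2-fold changes in gene expression against the vehicle control.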

For series [12], the system named is MCF7:CFR. Kind of series: Down regulation of n-MYC gene expression in fulvestrant-resistant human MCF7:CFR cells at 100 nM measured after 24 hrs. It counts as functional, cell-based. The gist of the method:
as §2

In series [13] the test system is MCF7:CFR. Nature of the series: Up regulation of CDKN1B gene expression in fulvestrant-resistant human MCF7:CFR cells at 100 nM measured after 24 hrs. It counts as functional, cell-based. The gist of the method:
as §2

In series [14] the test system is MCF7:CFR. Kind of series: Down regulation of cyclin-D gene expression in fulvestrant-resistant human MCF7:CFR cells at 100 nM measured after 24 hrs. In kind it is functional, cell-based. The gist of the method:
as §2

The test system of series [15] is MCF7:CFR. Kind of series: Down regulation of NRAS gene expression in fulvestrant-resistant human MCF7:CFR cells at 100 nM measured after 24 hrs. In kind it is functional, cell-based. The gist of the method:
as §1

Series [16] relates to MCF7:CFR. Kind of series: Down regulation of ERBB3 gene expression in fulvestrant-resistant human MCF7:CFR cells at 100 nM measured after 24 hrs. In kind it is functional, cell-based. The gist of the method:
as §1

The subject of series [17] is MCF7:CFR. Nature of the series: Down regulation of c-MET gene expression in fulvestrant-resistant human MCF7:CFR cells at 100 nM measured after 24 hrs. In kind it is functional, cell-based. The gist of the method:
as §1

Series [18] relates to MCF7:CFR. Kind of series: Up regulation of RIPK1 gene expression in fulvestrant-resistant human MCF7:CFR cells at 100 nM measured after 24 hrs. It counts as functional, cell-based. The gist of the method: (§3)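 MCF-7:CFR cells (fulvestrant-resistant, kept in 200 nM fulvestrant in phenol red-free stripped RPMI-1640) treated with 100 nM compound or DMSO (0.01%) for 24 h. RNA extracted and RNA-seq performed, expression reported as log2 fold change versus vehicle.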

Series [19] relates to MCF7:CFR. Kind of series: Up regulation of APAF1 gene expression in fulvestrant-resistant human MCF7:CFR cells at 100 nM measured after 24 hrs. In kind it is functional, cell-based. The gist of the method:
as §3

For series [20], the system named is MCF7:CFR. Kind of series: Up regulation of CASP3 gene expression in fulvestrant-resistant human MCF7:CFR cells at 100 nM measured after 24 hrs. It counts as functional, cell-based. The gist of the method: as §3
Series [21] relates to MCF7:CFR. Kind of series: Up regulation of CASP6 gene expression in fulvestrant-resistant human MCF7:CFR cells at 100 nM measured after 24 hrs. It counts as functional, cell-based. The gist of the method:
as §3

Series [22] relates to MCF7:CFR. Nature of the series: Up regulation of CASP9 gene expression in fulvestrant-resistant human MCF7:CFR cells at 100 nM measured after 24 hrs. In kind it is functional, cell-based. The gist of the method: as §3
Series [23] relates to MCF7:CFR. Nature of the series: Down regulation of BCL2L1 gene expression in fulvestrant-resistant human MCF7:CFR cells at 100 nM measured after 24 hrs. It counts as functional, cell-based. The gist of the method: as §1
Series [24] concerns MCF7:CFR. Nature of the series: Down regulation of BCL2 gene expression in fulvestrant-resistant human MCF7:CFR cells at 100 nM measured after 24 hrs. In kind it is functional, cell-based. The gist of the method:
as §1

The subject of series [25] is MCF7:CFR. Kind of series: Down regulation of ESR1 gene expression in fulvestrant-resistant human MCF7:CFR cells at 100 nM measured after 24 hrs. In kind it is functional, cell-based. The gist of the method: as §1
The species named for series [26] is Homo sapiens. Kind of series: Growth inhibition of tamoxifen-sensitive human MCF7:WS8 cells measured after 5 days by Hoechst 33342 dye based imaging analysis. In kind it is functional. The gist of the method: (§4)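 Cells seeded at 2000/well in their maintenance medium, treated once the next day with compound (0.1 nM–10 μM; 0.1% DMSO final). Day 5 Hoechst 33342 staining with imaging count. Survival normalized to DMSO (100%) and JQ1 3 μM (0%). IC50 given as mean ± SEM from at least two passages, each in triplicate.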

For series [27], the species on record is Homo sapiens. Nature of the series: Growth inhibition of tamoxifen-resistant human MCF7:5C cells measured after 5 days by Hoechst 33342 dye based imaging analysis. In kind it is functional. The gist of the method: as §4
Series [28] concerns MCF7:TAM1. Nature of the series: Growth inhibition of tamoxifen-resistant human MCF7:TAM1 cells measured after 5 days by Hoechst 33342 dye based imaging analysis. It counts as functional, cell-based. The gist of the method:
as §4

For series [29], the system named is T47D. Kind of series: Growth inhibition of tamoxifen-sensitive human T47D cells measured after 5 days by Hoechst 33342 dye based imaging analysis. In kind it is functional, cell-based. The gist of the method:
as §4

The species named for series [30] is Homo sapiens. Nature of the series: Growth inhibition of human T47D:TDG cells harboring ESR1 D538G mutant measured after 5 days by Hoechst 33342 dye based imaging analysis. It counts as functional. The gist of the method:
as §4

Series [31] is filed under the species Homo sapiens. Kind of series: Growth inhibition of tamoxifen and palbociclib-resistant human MCF7:CPR cells measured after 5 days by Hoechst 33342 dye based imaging analysis. It counts as functional. The gist of the method: as §4
For series [32], the system named is MCF7:CFR. Nature of the series: Growth inhibition of fulvestrant-resistant human MCF7:CFR cells at 1 to 30 nM treated for 3 hrs followed by compound washout and measured after 5 days by Hoechst 33342 dye based imaging analysis. It counts as functional, cell-based. The gist of the method:
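MCF-7:CFR cells grown 2 days in phenol red-free RPMI/10% charcoal-dextran FBS, then seeded at 2000 cells/well. Treated next day; medium replaced with normal growth medium after 3 h. On day 5, cells stained with Hoechst 33342 and counted by imaging. Survival normalized to DMSO (100%) and JQ1 3 μM (0%).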

The subject of series [33] is MCF7:TAM1. Nature of the series: Antitumor activity against human MCF7:TAM1 cells xenografted in ovariectomized athymic Nude-Foxn1 mouse assessed as tumor growth inhibition at 30 mg/kg/day, po administered via gavage for 4 weeks in presence of fulvestrant. It counts as functional, organism-based. The gist of the method:
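MCF-7:Tam1 tumours established in 4–6 week old female ovariectomized athymic nude mice given daily tamoxifen 1.5 mg/mouse. […] Fulvestrant 1 (mg/mouse)/week sc. Tumour volume measured weekly by calipers as length × width² × π/6.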
(In general: A xenograft is tissue or cells of one species grown in another, often human tumour cells in immunodeficient mice.)

Series [34] in a line: Induction of thrombocytopenia in rat assessed as platelet count […] at 3 mg/kg, po administered daily for 10 days (reference value: […]). In kind it is organism-based. To be noted: in vivo, 240 h.

Take `CCS(=O)(=O)Nc1cc(-c2cn(C)c3c(=O)[nH]ccc23)cc2c1ccn2C(C)(c1ccccn1)c1ccccn1`: the result in series [1], in [2], in series [3], in series [4], in [5] and in series [6] was Active. The outcome in series [7], in series [8], in [9], in series [10], in series [11] and in series [12] was Active. In addition, the result in series [13], in series [14], in [15], in series [16], in series [17] and in series [18] was Active. Further, the result in [19], in [20], in series [21], in [22], in [23] and in series [24] was Active. In [25], the outcome was Active. Further, the “growth inhibition (GI)” value in series [26], in series [27], in [28], in series [29], in series [30] and in series [31] was “Dose-dependent effect” throughout. Further, the “growth inhibition (GI)” value in [32] is “Active”. For the same molecule, the TGI entry in series [33] was “Active”.

Consider `CCS(=O)(=O)Nc1ccc(Oc2ccc(F)cc2F)c(-c2cn(C)c(=O)c3[nH]ccc23)c1` [MIVEBRESIB], for which, in [34], the platelet count was 173 10^3/µL.
